Measurements: ChEMBL document CHEMBL1123840, “Synthesis and evaluation of melphalan-containing N,N-dialkylenkephalin analogues as irreversible antagonists of the delta opioid receptor” (J Med Chem, 1987)
Values joined by “and” are separate entries in the source; they are usually repeats but may differ in a detail not shown here. Equal values may be shown once. Square brackets hold non-standard residues; d marks the D form. Peptide text beside a SMILES is read from it. * marks the point of attachment. Phe(4-N(CH2CH2Cl)2) = N[C@@H](Cc1ccc(N(CCCl)CCCl)cc1)C(=O)O; Tyr(Nα,Nα-allyl2) = C=CCN(CC=C)[C@@H](Cc1ccc(O)cc1)C(=O)*; Aib = CC(C)(N)C(=O)O

Tests used:
[1] = biological target: T1, Opioid receptors; mu/kappa/delta (Homo sapiens) (UniProt P41145+P41143+P35372); experiment: Reversible opioid agonist activity in the electrically stimulated guinea pig ileum(GPI) at 1 uM concentration (exp 2); format: functional, tissue-based; conditions: Cavia porcellus, target entry is the homologue from another species
[2] = biological target: Delta-type opioid receptor (Mus musculus) (UniProt P32300); experiment: Ratio of IC50 of DADLE (agonist) after 10 min of incubation along with compound (antagonist) and IC50 of agonist in the absence of compound for Opioid receptor delta 1 at 10 uM in MVD assay; format: functional
In short: (§1)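 Reversible antagonism was measured in electrically stimulated isolated tissue (MVD or GPI) with the antagonist present. Agonists were morphine (μ), ethylketazocine (κ) and DADLE (δ). The value is the agonist IC50 with antagonist divided by the IC50 without it, i.e. the fold rightward shift of the agonist dose-response curve. Mean ± SEM, n = 3 unless otherwise noted.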

[3] = biological target: Mu-type opioid receptor (Cavia porcellus) (UniProt P97266); experiment: Ratio of IC50 of […] (agonist) after 10 min of incubation along with compound (antagonist) and IC50 of agonist in absence of compound for Opioid receptor mu 1 at 1 uM in GPI assay (exp 1); format: functional; in short: as §1
[4] = biological target: T1, Opioid receptors; mu/kappa/delta (Homo sapiens); experiment: Reversible opioid agonist activity in the electrically stimulated guinea pig ileum(GPI) at 1 uM concentration (exp 1); format: functional, tissue-based; conditions: Cavia porcellus, target entry is the homologue from another species
Mus musculus [5] = organism: Mus musculus; experiment: Ratio of IC50 of DADLE (agonist) exposed to the compound for 10 min and then washed 30 times to Ratio of IC50 of morphine (agonist) prior to exposure to compound; format: functional
In short: (§2)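 Irreversible antagonism was measured in isolated tissue. The tissue was exposed to the compound for 10 min (30 min in some cases), then washed 30 times with fresh buffer to remove non-covalently bound ligand. Agonist IC50 was then redetermined. The ratio is this post-wash IC50 over the agonist IC50 in the same tissue before exposure. Mean ± SEM, n = 3 unless otherwise noted.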

[6] = biological target: Mu-type opioid receptor (Mus musculus) (UniProt P42866); experiment: Ratio of IC50 of […] (agonist) after 10 min of incubation along with compound (antagonist) and IC50 of agonist in absence of compound for Opioid receptor mu 1 at 1 uM in MVD assay; format: functional; in short: as §1
[7] = biological target: Kappa-type opioid receptor (Cavia porcellus) (UniProt P41144); experiment: Ratio of IC50 of ethylketazocine (agonist) after 10 min of incubation along with compound (antagonist) and IC50 of agonist in absence of compound for Opioid receptor kappa 1 at 1 uM in GPI assay (Exp 1); format: functional; in short: as §1
[8] = biological target: Delta-type opioid receptor (Mus musculus) (UniProt P32300); experiment: Ratio of IC50 of DADLE (agonist) after 10 min of incubation along with compound (antagonist) and IC50 of agonist in the absence of compound for Opioid receptor delta 1 at 1 uM in MVD assay; format: functional; in short: as §1
[9] = biological target: T2, Opioid receptor (Mus musculus) (UniProt P42866+P32300+P33534); experiment: (§3) Reversible opioid agonist activity in the electrically stimulated mouse vas deferens(MVD) at 1 uM concentration; format: functional
[10] = biological target: Mu-type opioid receptor (Cavia porcellus) (UniProt P97266); experiment: Ratio of IC50 of […] (agonist) after 10 min of incubation along with compound (antagonist) and IC50 of agonist in absence of compound for Opioid receptor mu 1 at 1 uM in GPI assay (exp 2); format: functional; in short: as §1
[11] = biological target: T2, Opioid receptor (Mus musculus); experiment: Reversible opioid agonist activity in the electrically stimulated mouse vas deferens(MVD) at 10 uM of concentration; format: functional
Mus musculus [12] = organism: Mus musculus; experiment: Ratio of IC50 of morphine (agonist) expossed to the compound for 10 min and then washed 30 times to Ratio of IC50 of morphine (agonist) prior to exposure to compound; format: functional; in short: as §2
[13] = biological target: Kappa-type opioid receptor (Cavia porcellus) (UniProt P41144); experiment: Ratio of IC50 of ethylketazocine (agonist) after 10 min of incubation along with compound (antagonist) and IC50 of agonist in absence of compound for Opioid receptor kappa 1 at 1 uM in GPI assay (Exp 2); format: functional; in short: as §1
[14] = biological target: T1, Opioid receptors; mu/kappa/delta (Homo sapiens); experiment: (§4) Reversible opioid agonist activity in the electrically stimulated guinea pig ileum(GPI) at 1 uM concentration (Exp 1); format: functional, tissue-based; conditions: Cavia porcellus, target entry is the homologue from another species
[15] = biological target: T1, Opioid receptors; mu/kappa/delta (Homo sapiens); experiment: (§5) Reversible opioid agonist activity in the electrically stimulated guinea pig ileum(GPI) at 1 uM concentration (Exp 2); format: functional, tissue-based; conditions: Cavia porcellus, target entry is the homologue from another species
Mus musculus [16] = organism: Mus musculus; experiment: Ratio of IC50 of DADLE (agonist) expossed to the compound for 10 min and then washed 30 times to Ratio of IC50 of morphine (agonist) prior to exposure to compound; format: functional; in short: as §2
[17] = biological target: Kappa-type opioid receptor (Cavia porcellus) (UniProt P41144); experiment: Ratio of IC50 of ethylketazocine (agonist) after 10 min of incubation along with compound (antagonist) and IC50 of agonist in absence of compound for Opioid receptor kappa 1 at 1 uM in GPI assay; format: functional; in short: as §1
[18] = biological target: Mu-type opioid receptor (Cavia porcellus) (UniProt P97266); experiment: Ratio of IC50 of […] (agonist) after 10 min of incubation along with compound (antagonist) and IC50 of agonist in absence of compound for Opioid receptor mu 1 at 1 uM in GPI assay; format: functional; in short: as §1
Cavia porcellus [19] = organism: Cavia porcellus; experiment: as §4; format: functional; conditions: Cavia porcellus, Ileum
[20] = biological target: Mu-type opioid receptor (Homo sapiens) (UniProt P35372); experiment: Ratio of IC50 of […] (agonist) after 10 min of incubation along with compound (antagonist) and IC50 of agonist in absence of compound for mu opioid receptor at 1 uM in MVD assay; format: functional; conditions: Mus musculus; in short: as §1
[21] = biological target: Mu-type opioid receptor (Cavia porcellus) (UniProt P97266); experiment: Ratio of IC50 of […] (agonist) after 10 min of incubation along with compound (antagonist) and IC50 of agonist in absence of compound for mu opioid receptor at 1 uM in GPI assay (Exp 2); format: functional; in short: as §1
[22] = biological target: Kappa-type opioid receptor (Cavia porcellus) (UniProt P41144); experiment: Ratio of IC50 of ethylketazocine (agonist) after 10 min of incubation along with compound (antagonist) and IC50 of agonist in absence of compound for kappa opioid receptor at 1 uM in GPI assay (Exp 1); format: functional; in short: as §1
[23] = biological target: Delta-type opioid receptor (Mus musculus) (UniProt P32300); experiment: Ratio of IC50 of DADLE (agonist) after 10 min of incubation along with compound (antagonist) and IC50 of agonist in the absence of compound for delta opioid receptor at 1 uM in MVD assay; format: functional; in short: as §1
[24] = biological target: Kappa-type opioid receptor (Cavia porcellus) (UniProt P41144); conditions: 1 uM
Mus musculus [25] = organism: Mus musculus; experiment: as §3; format: functional
[26] = biological target: Mu-type opioid receptor (Cavia porcellus) (UniProt P97266); conditions: 1 uM
Cavia porcellus [27] = organism: Cavia porcellus; experiment: as §5
Cavia porcellus [28] = organism: Cavia porcellus; experiment: Reversible opioid agonist activity in the electrically stimulated guinea pig ileum(GPI) at 1 uM concentration (Experiment 2)
Cavia porcellus [29] = organism: Cavia porcellus; experiment: Reversible opioid agonist activity in the electrically stimulated guinea pig ileum(GPI) at 1 uM concentration (Experiment 1)

T2 sequence (P32300 whole entry, looked up): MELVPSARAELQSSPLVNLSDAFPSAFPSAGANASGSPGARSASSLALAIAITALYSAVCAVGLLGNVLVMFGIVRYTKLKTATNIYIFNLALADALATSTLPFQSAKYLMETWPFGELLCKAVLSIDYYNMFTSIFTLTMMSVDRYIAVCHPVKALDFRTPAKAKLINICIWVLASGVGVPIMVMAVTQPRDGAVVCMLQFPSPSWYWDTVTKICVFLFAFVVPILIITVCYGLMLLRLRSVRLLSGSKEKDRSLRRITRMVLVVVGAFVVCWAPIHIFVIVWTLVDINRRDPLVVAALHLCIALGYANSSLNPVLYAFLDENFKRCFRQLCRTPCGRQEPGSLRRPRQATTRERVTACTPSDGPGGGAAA
T2 sequence (P33534 whole entry, looked up): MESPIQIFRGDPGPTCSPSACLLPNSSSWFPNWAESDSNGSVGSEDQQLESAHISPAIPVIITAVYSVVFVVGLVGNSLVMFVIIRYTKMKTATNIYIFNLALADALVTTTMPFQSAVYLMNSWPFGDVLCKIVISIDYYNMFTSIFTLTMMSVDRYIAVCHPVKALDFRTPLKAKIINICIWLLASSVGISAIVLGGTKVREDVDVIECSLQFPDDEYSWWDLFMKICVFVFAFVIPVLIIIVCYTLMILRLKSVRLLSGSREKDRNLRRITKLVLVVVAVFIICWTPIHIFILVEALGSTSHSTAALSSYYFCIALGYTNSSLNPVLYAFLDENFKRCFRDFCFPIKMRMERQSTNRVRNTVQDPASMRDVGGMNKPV
T2 sequence (P42866 whole entry, looked up): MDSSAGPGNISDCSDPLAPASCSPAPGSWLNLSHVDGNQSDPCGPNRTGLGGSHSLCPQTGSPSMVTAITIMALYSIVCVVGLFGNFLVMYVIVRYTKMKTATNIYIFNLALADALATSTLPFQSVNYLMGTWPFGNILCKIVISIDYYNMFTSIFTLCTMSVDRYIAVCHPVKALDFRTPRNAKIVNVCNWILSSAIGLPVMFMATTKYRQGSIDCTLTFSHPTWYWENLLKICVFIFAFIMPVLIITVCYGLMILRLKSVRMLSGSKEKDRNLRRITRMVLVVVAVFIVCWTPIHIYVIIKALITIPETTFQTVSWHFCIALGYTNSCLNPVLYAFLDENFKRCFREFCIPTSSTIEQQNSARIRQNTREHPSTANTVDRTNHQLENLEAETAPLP
Delta-type opioid receptor (Mus musculus), sequence (P32300 whole entry): as the sequence (P32300 whole entry, looked up) above
T1 sequence (P35372 whole entry, looked up): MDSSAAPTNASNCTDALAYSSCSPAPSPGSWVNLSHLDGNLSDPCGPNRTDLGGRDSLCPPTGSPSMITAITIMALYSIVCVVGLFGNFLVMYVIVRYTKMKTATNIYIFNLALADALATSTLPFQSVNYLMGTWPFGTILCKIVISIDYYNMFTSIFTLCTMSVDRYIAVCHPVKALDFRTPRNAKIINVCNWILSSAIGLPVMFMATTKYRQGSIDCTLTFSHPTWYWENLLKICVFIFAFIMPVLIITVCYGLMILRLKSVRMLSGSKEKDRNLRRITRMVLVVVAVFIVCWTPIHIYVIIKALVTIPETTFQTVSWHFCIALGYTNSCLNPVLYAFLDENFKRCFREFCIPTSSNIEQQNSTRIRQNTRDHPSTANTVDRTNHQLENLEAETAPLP
T1 sequence (P41143 whole entry, looked up): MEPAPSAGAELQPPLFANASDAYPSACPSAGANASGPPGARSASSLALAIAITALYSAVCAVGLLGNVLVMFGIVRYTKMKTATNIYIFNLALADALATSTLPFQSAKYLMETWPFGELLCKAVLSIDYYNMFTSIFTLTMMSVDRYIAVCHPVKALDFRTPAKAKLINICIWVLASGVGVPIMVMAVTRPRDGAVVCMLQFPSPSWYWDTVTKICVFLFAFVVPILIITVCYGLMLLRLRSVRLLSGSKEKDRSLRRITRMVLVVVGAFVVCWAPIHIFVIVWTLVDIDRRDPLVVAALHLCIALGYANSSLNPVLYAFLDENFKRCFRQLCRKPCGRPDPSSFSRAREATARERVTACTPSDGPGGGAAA
T1 sequence (P41145 whole entry, looked up): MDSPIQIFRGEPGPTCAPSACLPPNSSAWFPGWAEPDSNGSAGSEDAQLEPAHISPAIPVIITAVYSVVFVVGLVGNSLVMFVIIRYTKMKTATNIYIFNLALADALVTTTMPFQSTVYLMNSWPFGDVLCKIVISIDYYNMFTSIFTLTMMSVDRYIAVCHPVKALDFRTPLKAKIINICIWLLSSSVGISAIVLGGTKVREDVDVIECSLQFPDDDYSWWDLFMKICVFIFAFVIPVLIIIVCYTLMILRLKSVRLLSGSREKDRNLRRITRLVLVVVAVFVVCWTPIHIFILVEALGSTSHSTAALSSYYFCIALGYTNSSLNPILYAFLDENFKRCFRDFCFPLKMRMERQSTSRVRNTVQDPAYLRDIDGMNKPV
Kappa-type opioid receptor (Cavia porcellus), sequence (P41144 whole entry): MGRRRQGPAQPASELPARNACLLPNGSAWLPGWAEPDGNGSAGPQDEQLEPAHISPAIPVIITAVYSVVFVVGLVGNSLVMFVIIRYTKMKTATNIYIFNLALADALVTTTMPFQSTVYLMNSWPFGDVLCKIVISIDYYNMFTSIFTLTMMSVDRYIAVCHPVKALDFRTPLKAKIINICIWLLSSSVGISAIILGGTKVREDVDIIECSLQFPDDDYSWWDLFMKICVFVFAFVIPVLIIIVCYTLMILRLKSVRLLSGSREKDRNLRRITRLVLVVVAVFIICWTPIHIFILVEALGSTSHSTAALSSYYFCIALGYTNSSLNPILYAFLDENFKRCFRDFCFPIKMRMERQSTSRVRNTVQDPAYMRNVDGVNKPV
Mu-type opioid receptor (Cavia porcellus), sequence (P97266 whole entry): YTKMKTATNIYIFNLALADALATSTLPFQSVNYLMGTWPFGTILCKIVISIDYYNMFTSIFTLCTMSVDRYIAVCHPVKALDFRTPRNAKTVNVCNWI
Mu-type opioid receptor (Mus musculus), sequence (P42866 whole entry): as the sequence (P42866 whole entry, looked up) above
Mu-type opioid receptor (Homo sapiens), sequence (P35372 whole entry): as the sequence (P35372 whole entry, looked up) above

Compound | IC50 ratio [2] | IC50 ratio [6] | IC50 ratio [8] | inhibition [9] [%] | inhibition [11] [%] | IC50 ratio (Mus musculus [12]) | IC50 ratio [20] | IC50 ratio [21] | IC50 ratio [23] | inhibition at 1 µM (Mus musculus [25]) [%] | IC50 ratio [26] | further results
C=CCN(CC=C)[C@@H](Cc1ccc(O)cc1)C(=O)NC(C)(C)C(=O)NC(C)(C)C(=O)N[C@@H](Cc1ccc(N(CCCl)CCCl)cc1)C(=O)N[C@@H](CC(C)C)C(=O)O ({Tyr(Nα,Nα-allyl2)}-[Aib][Aib][Phe(4-N(CH2CH2Cl)2)]L-OH) | 19.4 | 2.2 | 5 | 20.6 | 16.8 | 3 |  |  |  |  |  | inhibition [1]: 14.7%; IC50 ratio [3]: 0.6; inhibition [4]: 8.1%; IC50 ratio (Mus musculus [5]): 2.9; IC50 ratio [7]: 0.3; IC50 ratio [10]: 1; IC50 ratio [13]: 0.6
C=CCN(CC=C)[C@@H](Cc1ccc(O)cc1)C(=O)NC(C)(C)C(=O)NC(C)(C)C(=O)N[C@@H](Cc1ccccc1)C(=O)N[C@@H](CC(C)C)C(=O)O ({Tyr(Nα,Nα-allyl2)}-[Aib][Aib]FL-OH) | 147 | 0.8 | 15.6 | 8.4 | 15.8 | 0.8 |  |  |  |  |  | inhibition [14]: 16.2%; inhibition [15]: 37.8%; IC50 ratio (Mus musculus [16]): 5.5; IC50 ratio [17]: 0.7 and 0.9; IC50 ratio [18]: 0.5 and 0.6
C=CCN(CC=C)[C@@H](Cc1ccc(O)cc1)C(=O)NCC(=O)NCC(=O)N[C@@H](Cc1ccccc1)C(=O)N[C@@H](CC(C)C)C(=O)O ({Tyr(Nα,Nα-allyl2)}-GGFL-OH) |  |  |  |  |  |  | 0.8 | 1.1 | 2.7 | 10 | 0.8 | inhibition at 1 µM (Cavia porcellus [19]): -6.7%; IC50 ratio [22]: 0.6; IC50 ratio [24]: 1.1; inhibition at 1 µM (Cavia porcellus [27]): 0%
C=CCN(CC=C)[C@@H](Cc1ccc(O)cc1)C(=O)NCC(=O)NCC(=O)N[C@@H](Cc1ccc(N(CCCl)CCCl)cc1)C(=O)N[C@@H](CC(C)C)C(=O)O ({Tyr(Nα,Nα-allyl2)}-GG[Phe(4-N(CH2CH2Cl)2)]L-OH) |  |  |  |  |  |  | 1.1 | 1.1 and 1 | 1.2 | 4.2 | 0.6 | inhibition at 1 µM (Cavia porcellus [28]): 10%; inhibition at 1 µM (Cavia porcellus [29]): 23%
